Here are results for 15 molecules from ChEMBL document CHEMBL1124678, “New anticancer agents: alterations of the carbamate group of ethyl (5-amino-1,2-dihydro-3-phenylpyrido[3,4-b]pyrazin-7-yl)car bamates” (J Med Chem, 1989).

A value given as a limit tells only on which side of the number the result lay.

For test [1], the system named is L1210. Kind of test: The compound was tested in vitro for growth of inhibitory activity against lymphoid leukemia L1210 cells. It counts as functional, cell-based, Mus musculus. The essentials: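 Cultured L1210 lymphoid leukemia cells exposed to agent for 48 h; proliferation measured against untreated control growth. IC50 is the nanomolar concentration holding growth to 50% of control; some values averaged from two determinations.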

Test [2] relates to L1210. Nature of the test: Mitotic index (fraction of cells in mitosis divided by total cells ) for cultured lymphoid leukemia L1210 cells. It counts as functional, Mus musculus. The essentials:
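Cultured L1210 lymphoid leukemia cells exposed to agent for 12 h; mitotic index scored as fraction of cells in mitosis over total cells. Value is the nanomolar concentration giving a mitotic index of 0.5 (MI0.5).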

Test [3] concerns P388. Nature of the test: Increase in the life span of mice implanted with lymphocytic leukemia P388 at the highest nontoxic dose of 0.5 mg/Kg given to the compound intraperitoneally. The test is classed as functional. Conditions: Mus musculus, P388, ip.
The subject of test [4] is P388. Nature of the test: Increase in the life span of mice implanted with lymphocytic leukemia P388 at the highest nontoxic dose of 12 mg/Kg given to the compound intraperitoneally. Conditions: Mus musculus, P388, ip. The test is classed as functional.
Test [5] concerns P388. Kind of test: Increase in the life span of mice implanted with lymphocytic leukemia P388 at the highest nontoxic dose of 1 mg/Kg given to the compound intraperitoneally. It counts as functional. Conditions: Mus musculus, P388, ip.
In test [6] the test system is P388. Kind of test: Increase in the life span of mice implanted with lymphocytic leukemia P388 at the highest nontoxic dose of 2 mg/Kg given to the compound intraperitoneally. It counts as functional. Conditions: Mus musculus, P388, ip.
The subject of test [7] is P388. Nature of the test: Increase in the life span of mice implanted with lymphocytic leukemia P388 at the highest nontoxic dose of 25 mg/Kg given to the compound intraperitoneally. The test is classed as functional. Conditions: Mus musculus, P388, ip.
Test [8] relates to P388. Nature of the test: Increase in the life span of mice implanted with lymphocytic leukemia P388 at the highest nontoxic dose of 50 mg/Kg given to the compound intraperitoneally. It counts as functional. Conditions: Mus musculus, P388, ip.
Test [9] has as its system P388. Nature of the test: Increase in the life span of mice implanted with lymphocytic leukemia P388 at the highest nontoxic dose of 200 mg/Kg given to the compound intraperitoneally. The test is classed as functional. Conditions: Mus musculus, P388, ip.
The test system of test [10] is P388. Kind of test: Increase in the life span of mice implanted with lymphocytic leukemia P388 at the highest nontoxic dose of 200 mg/Kg given to the compound intraperitoneally on day 1. It counts as functional. Conditions: Mus musculus, P388, ip, 24 h.
Test [11] relates to P388. Nature of the test: Increase in the life span of mice implanted with lymphocytic leukemia P388 at the highest nontoxic dose of 1.5 mg/kg given to the compound intraperitoneally. Conditions: Mus musculus, P388, ip, route intraperitoneal. The test is classed as functional.

In the case of `CCOC(=O)Nc1cc2c(c(N)n1)N=C(c1ccccc1)C(C)N2.O=S(=O)(O)CCO` (stereo not given), the concentration for half-maximal inhibition (IC50) (as a rule, the concentration needed to halve the response being measured) in the test on L1210 [1] (l1210) came out at 0.54 nM. This molecule also gave an MI0.5 in the test with L1210 [2] of 0.74 nM. In the test on P388 [3], the ILS – broadly, how much longer treated animals lived than controls – at 0.5 mg/kg came out at 46%.

Regarding `CCC(C)OC(=O)Nc1cc2c(c(N)n1)N=C(c1ccccc1)C(C)N2` (stereo not given), the IC50 in the test with L1210 [1] (Mus musculus, L1210) was 1.2 nM. The molecule also displayed an ILS at 12 mg/kg with P388 [4] of 60%.

On to `CCOC(=O)Nc1cc2c(c(N)n1)N=C(c1ccccc1)C(C)N2.Cl` (stereo not given), for which, in the test with L1210 [1] (Mus musculus, L1210), the IC50 was determined as 0.51 nM. In the test on L1210 [2], this molecule returned an MI0.5 of 1.5 nM. For the same molecule, in the test on P388 [5], the increase in lifespan (ILS) at 1 mg/kg came out at 75%.

In turn, `CCOC(=O)Nc1cc2c(c(N)n1)N=C(c1ccccc1)CN2` showed an MI0.5 in the test with L1210 [2] of 2.8 nM. In the test on P388 [6], this molecule had an ILS at 2 mg/kg of 51%.

Regarding `CC1Nc2cc(NC(=O)OCc3ccccc3)nc(N)c2N=C1c1ccccc1` (stereo not given), the IC50 in the test on L1210 [1] (Mus musculus, L1210) was determined as 63 nM.

On to `CCOC(=O)Nc1cc2c(c(NC(C)=O)n1)N=C(c1ccccc1)CN2`, for which the IC50 with L1210 [1] (Mus musculus, L1210) came out at 8.6 nM. This molecule came in with an MI0.5 in the test with L1210 [2] of 23 nM. Moreover, the increase in lifespan (ILS) at 25 mg/kg in the test with P388 [7] worked out at 49%.

In turn, `Nc1nccc2c1N=C(c1ccccc1)CN2` yielded an IC50 in the test on L1210 [1] (Mus musculus, L1210) of 2800 nM. In the test on L1210 [2], this molecule showed an MI0.5 of more than 10000 nM. The ILS at 50 mg/kg in the test with P388 [8] is 0%.

Consider `CC1Nc2cc(N)nc(N)c2N=C1c1ccccc1` (stereo not given), for which inhibition in the test on L1210 [1] (Mus musculus, L1210) was half-maximal at 500 nM (IC50). In the test with L1210 [2], this molecule displayed an MI0.5 of 850 nM.

On to `CC(=O)Nc1cc2c(c(NC(C)=O)n1)N=C(c1ccccc1)C(C)N2C(C)=O` (stereo not given), for which, in the test with L1210 [1] (Mus musculus, L1210), the 50% inhibitory concentration (IC50) was more than 100 nM.

On to `CCOC(=O)Nc1nc(NC(=O)OCC)c2c(c1N)NC(C)C(c1ccccc1)=N2` (stereo not given), for which, in the test on L1210 [1] (Mus musculus, L1210), the IC50 is more than 300 nM. In the test on P388 [9], this molecule showed an ILS at 200 mg/kg of 0%.

Molecule `CNC(=O)Nc1cc2c(c(N)n1)N=C(c1ccccc1)C(C)N2` (stereo not given) registered an IC50 in the test with L1210 [1] (Mus musculus, L1210) of 20 nM. The molecule also gave an ILS at 12 mg/kg in the test on P388 [4] of 0%.

In the test with L1210 [1] (Mus musculus, L1210), `COC(=O)Nc1cc2c(c(N)n1)N=C(c1ccccc1)C(C)N2` (stereo not given) registered an IC50 of 0.54 nM. Also, the MI0.5 in the test with L1210 [2] amounted to 0.8 nM. For the same molecule, the ILS at 1 mg/kg in the test on P388 [5] was 88%.

In the test on L1210 [1] (Mus musculus, L1210), `Nc1nc(NC(=O)OC2CCCCC2)cc2c1N=C(c1ccccc1)CN2` gave an IC50 of 230 nM. Also, the MI0.5 in the test on L1210 [2] turned out to be 260 nM. In addition, the increase in life span (ILS) at 200 mg/kg with P388 [10] stood at 0%.

In turn, `COc1cc2c(c(OC)c1OC)-c1ccc(OC)c(=O)cc1[C@@H](NC(C)=O)CC2` [COLCHICINE] yielded a half-inhibitory concentration (IC50) with L1210 [1] (Mus musculus, L1210) of 6.4 nM. The molecule further gave an MI0.5 with L1210 [2] of 21 nM.

`CC[C@]1(O)C[C@H]2CN(CCc3c([nH]c4ccccc34)[C@@](C(=O)OC)(c3cc4c(cc3OC)N(C=O)[C@H]3[C@@](O)(C(=O)OC)[C@H](OC(C)=O)[C@]5(CC)C=CCN6CC[C@]43[C@@H]65)C2)C1` [VINCRISTINE] had a concentration for half-maximal inhibition (IC50) with L1210 [1] (Mus musculus, L1210) of 3.4 nM. This molecule also showed an MI0.5 in the test with L1210 [2] of 11 nM. For the same molecule, the ILS at 1.5 mg/kg in the test on P388 [11] was 122%.
